ChEMBL document CHEMBL1141025, “Replacing alkyl sulfonamide with aromatic sulfonamide in sulfonamide-type RXR agonists favors switch towards antagonist activity” (Bioorg Med Chem Lett, 2009)
One block for each compound: values may come before it. The source made the active and inactive calls. The rule behind the calls is not given here.

What was measured:
[1] = target: T1, Retinoic acid receptor RXR-beta (Homo sapiens, UniProt P28702); test: Antagonist activity at RXRbeta expressed in african green monkey COS1 cells assessed as inhibition of LGD-1069-induced agonist activity; format: functional, cell-based, COS-1
T1 sequence (P28702 whole entry): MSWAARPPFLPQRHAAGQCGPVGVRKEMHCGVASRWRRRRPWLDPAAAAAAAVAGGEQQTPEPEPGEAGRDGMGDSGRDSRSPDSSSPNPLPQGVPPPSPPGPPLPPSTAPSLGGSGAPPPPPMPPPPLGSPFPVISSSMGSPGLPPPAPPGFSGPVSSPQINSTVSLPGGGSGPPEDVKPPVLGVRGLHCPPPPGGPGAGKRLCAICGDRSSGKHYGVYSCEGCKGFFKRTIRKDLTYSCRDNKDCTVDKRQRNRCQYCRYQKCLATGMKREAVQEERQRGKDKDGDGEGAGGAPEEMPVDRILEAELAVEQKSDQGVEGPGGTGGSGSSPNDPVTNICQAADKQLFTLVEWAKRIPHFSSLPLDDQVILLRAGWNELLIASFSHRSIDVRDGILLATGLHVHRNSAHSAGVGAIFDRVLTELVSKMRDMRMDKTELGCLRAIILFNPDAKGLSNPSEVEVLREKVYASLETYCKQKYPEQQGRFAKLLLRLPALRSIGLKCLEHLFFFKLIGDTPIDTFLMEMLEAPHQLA
In short: (§1)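 Luciferase reporter gene assay in COS-1 cells measuring inhibition of LGD1069-driven activity. IC50 is taken from full dose–response curves spanning 10^-7 to 10^-5 M.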

[2] = target: T2, Retinoic acid receptor RXR-alpha (Homo sapiens, UniProt P19793); test: Antagonist activity at RXRalpha expressed in african green monkey COS1 cells assessed as inhibition of LGD-1069-induced agonist activity; format: functional, cell-based, COS-1
T2 sequence (P19793 whole entry): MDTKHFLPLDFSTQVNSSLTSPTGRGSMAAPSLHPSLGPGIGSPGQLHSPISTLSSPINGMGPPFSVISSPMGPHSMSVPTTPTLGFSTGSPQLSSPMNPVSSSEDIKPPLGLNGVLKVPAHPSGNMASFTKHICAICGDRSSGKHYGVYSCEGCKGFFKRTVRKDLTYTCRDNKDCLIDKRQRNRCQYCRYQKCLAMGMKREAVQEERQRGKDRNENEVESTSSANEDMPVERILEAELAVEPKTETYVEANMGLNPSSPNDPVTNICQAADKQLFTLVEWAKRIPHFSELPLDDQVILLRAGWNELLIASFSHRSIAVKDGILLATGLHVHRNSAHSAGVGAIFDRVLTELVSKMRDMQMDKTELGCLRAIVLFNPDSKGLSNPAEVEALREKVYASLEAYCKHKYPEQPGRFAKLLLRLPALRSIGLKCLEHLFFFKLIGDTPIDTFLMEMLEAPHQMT

[3] = target: T3, Retinoic acid receptor RXR-gamma (Homo sapiens, UniProt P48443); test: Antagonist activity at RXRgamma expressed in african green monkey COS1 cells assessed as inhibition of LGD-1069-induced agonist activity; format: functional, cell-based, COS-1; in short: as §1
T3 sequence (P48443 whole entry): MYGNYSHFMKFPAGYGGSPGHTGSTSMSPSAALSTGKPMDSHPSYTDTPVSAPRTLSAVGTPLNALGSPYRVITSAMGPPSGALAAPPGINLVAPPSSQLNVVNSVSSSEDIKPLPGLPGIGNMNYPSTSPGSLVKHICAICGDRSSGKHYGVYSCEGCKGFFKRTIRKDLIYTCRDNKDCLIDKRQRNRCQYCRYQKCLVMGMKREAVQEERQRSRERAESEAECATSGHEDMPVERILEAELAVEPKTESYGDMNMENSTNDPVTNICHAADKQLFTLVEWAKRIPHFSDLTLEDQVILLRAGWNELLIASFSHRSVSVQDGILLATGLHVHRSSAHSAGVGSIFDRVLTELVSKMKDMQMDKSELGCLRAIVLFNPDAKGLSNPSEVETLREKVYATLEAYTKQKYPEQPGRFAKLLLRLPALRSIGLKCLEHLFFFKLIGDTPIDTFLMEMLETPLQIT

[4] = target: T4, Retinoic acid receptor RXR-gamma (Homo sapiens) (UniProt P48443); test: Agonist activity at RXRgamma expressed in african green monkey COS1 cells by luciferase reporter gene assay relative to LGD1069; format: functional, cell-based; settings: COS-1
T4 sequence (whole entry): T3 sequence (P48443 whole entry)
In short: (§2)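 Luciferase reporter gene assay in COS-1 cells. Each subtype's activity is expressed relative to 1 μM LGD1069, an RXR pan-agonist, used as the reference.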

[5] = target: T5, Retinoic acid receptor RXR-alpha (Homo sapiens) (UniProt P19793); test: Agonist activity at RXRalpha expressed in african green monkey COS1 cells by luciferase reporter gene assay relative to LGD1069; format: functional, cell-based; settings: COS-1; in short: as §2
T5 sequence (whole entry): T2 sequence (P19793 whole entry)

[6] = target: T6, Retinoic acid receptor RXR-beta (Homo sapiens) (UniProt P28702); test: Agonist activity at RXRbeta expressed in african green monkey COS1 cells by luciferase reporter gene assay relative to LGD1069; format: functional, cell-based; settings: COS-1; in short: as §2
T6 sequence (whole entry): T1 sequence (P28702 whole entry)

Compound: CC1(C)CCC(C)(C)c2cc(N(c3ccc(C(=O)O)cn3)S(=O)(=O)c3ccccc3)ccc21
- IC50 [1]: > 10 µM
- IC50 [2]: > 10 µM
- IC50 [3]: > 10 µM
- Activity [4]: inactive
- Activity [5]: inactive
- Activity [6]: inactive

Compound: CC1(C)CCC(C)(C)c2cc(N(c3ccc(C(=O)O)cn3)S(=O)(=O)c3ccc(C(F)(F)F)cc3)ccc21
- IC50 [1]: 0.75 µM
- IC50 [2]: 3.2 µM
- IC50 [3]: 2.7 µM
- Activity [4]: inactive
- Activity [5]: inactive
- Activity [6]: inactive

Compound: CN1c2ccc([N+](=O)[O-])cc2N=C(c2ccc(C(=O)O)cc2)c2cc3c(cc21)C(C)(C)CCC3(C)C
- IC50 [1]: 0.044 µM
- IC50 [3]: 0.38 µM

Compound: CCCCS(=O)(=O)N(c1ccc2c(c1)C(C)(C)CCC2(C)C)c1ccc(C(=O)O)cn1
- IC50 [1]: > 10 µM
- IC50 [2]: > 10 µM
- IC50 [3]: > 10 µM

Next, values leading:

- IC50 [1]: 3 µM
- IC50 [2]: 5.2 µM
- IC50 [3]: 3.8 µM
- Activity [4]: inactive
- Activity [5]: inactive
- Activity [6]: inactive
Compound: Cc1ccc(S(=O)(=O)N(c2ccc3c(c2)C(C)(C)CCC3(C)C)c2ccc(C(=O)O)cn2)cc1

- IC50 [1]: 3.9 µM
- IC50 [2]: 2.7 µM
- IC50 [3]: 6.6 µM
- Activity [4]: inactive
- Activity [5]: inactive
- Activity [6]: inactive
Compound: COc1ccc(S(=O)(=O)N(c2ccc3c(c2)C(C)(C)CCC3(C)C)c2ccc(C(=O)O)cn2)cc1

- IC50 [1]: > 10 µM
- IC50 [2]: > 10 µM
- IC50 [3]: > 10 µM
- Activity [4]: inactive
- Activity [5]: inactive
- Activity [6]: inactive
Compound: CC1(C)CCC(C)(C)c2cc(N(c3ccc(C(=O)O)cn3)S(=O)(=O)c3ccc([N+](=O)[O-])cc3)ccc21

- IC50 [1]: 0.87 µM
- IC50 [2]: 4.1 µM
- IC50 [3]: 4.5 µM
- Activity [4]: inactive
- Activity [5]: inactive
- Activity [6]: inactive
Compound: CC1(C)CCC(C)(C)c2cc(N(c3ccc(C(=O)O)cn3)S(=O)(=O)c3ccc(Cl)cc3)ccc21
